Bioassay records (PubChem BioAssay)
RGS16-Gao HTS: RGS16-Galphao interaction regulator (human) | actives 0.38% (n = 220,000) | binding response (% of control), % at 10 µM | bead-based flow cytometry RGS16-Galphao binding, fluorescence; actives lie on both sides | AID 1441 | O15492+P09471;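 also: Galphao activated by GDP with aluminum fluoride before binding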
Target sequence (O15492 whole entry, looked up): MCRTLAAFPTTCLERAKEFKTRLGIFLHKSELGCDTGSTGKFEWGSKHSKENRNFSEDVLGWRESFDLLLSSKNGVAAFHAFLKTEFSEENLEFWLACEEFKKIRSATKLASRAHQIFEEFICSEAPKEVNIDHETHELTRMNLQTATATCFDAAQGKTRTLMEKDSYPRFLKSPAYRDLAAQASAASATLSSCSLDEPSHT
Target sequence (P09471 whole entry, looked up): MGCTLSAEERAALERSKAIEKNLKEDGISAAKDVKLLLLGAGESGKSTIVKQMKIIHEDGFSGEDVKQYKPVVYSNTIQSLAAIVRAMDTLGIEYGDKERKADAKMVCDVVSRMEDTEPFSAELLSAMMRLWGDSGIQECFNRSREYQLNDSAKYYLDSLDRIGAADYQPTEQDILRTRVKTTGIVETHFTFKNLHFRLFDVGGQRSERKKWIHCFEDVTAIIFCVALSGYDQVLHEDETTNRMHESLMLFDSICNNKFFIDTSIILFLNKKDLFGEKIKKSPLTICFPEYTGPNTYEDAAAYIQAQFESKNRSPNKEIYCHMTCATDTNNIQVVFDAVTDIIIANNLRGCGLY
Calb biofilm kill: mixture kills Candida albicans biofilm cells. C. albicans biofilm persisters + clotrimazole, fluorescence viability; primary screen in compound mixtures of four per well. inhibition, % at 7.6 µM. actives 0.02% (n = 120,000). AID 1242;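 active = inhibition above 30.3% in the primary screen of four-compound pools, then above 30% when the compound was retested; inconclusive = passed the primary limit but could not be retested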;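 also: compounds exposed to preformed 24 h biofilms for 48 h; 0% = untreated biofilm control and 100% = clotrimazole plus chlorhexidine kill blank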
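System: C. albicans CAF4-2 wild-type biofilms; Medium: RPMI/MOPS medium, pH 7.0; Reagent: Clotrimazole, 50 µg/mL; Times: biofilm formation 24 h, compound exposure 48 h, 37 °C; Detection: 2-h Alamar Blue fluorescence, 535/590 nm excitation/emission; Evaluation: percent inhibition of biofilm viability.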
RGS4-Gao reg: human RGS4-Galphao interaction regulation. P09471. Multiplexed bead flow cytometry, RGS4-Galphao binding; actives lie on both sides. binding response (% of control), % at 10 µM. actives 0.33% (n = 220,000). AID 1415; in the data active = binding response below about 49% or above about 150%; inactive = in between;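 also: fluorescent Galphao activated with aluminum fluoride binding bead-coupled RGS4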
RGS8-Gao: human RGS8-Galphao interaction regulation; response (percent of control binding), % at 10 µM; AID 1423; actives 0.34% (n = 220,000); P09471; multiplexed bead flow cytometry, RGS8-Galphao binding; actives lie on both sides; in the data active = response below about 60% or above about 140%; inactive = in between;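 also: Galphao activated as the GDP aluminium fluoride complex binding bead-coupled RGS8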
RGS7-Gao: regulators of human RGS7-Galphao interaction; Multiplexed bead flow cytometry, RGS7-Galphao binding; actives lie on both sides; binding response (% of control), % at 10 µM; actives 0.35% (n = 220,000); in the data active = binding response below about 49% or above about 150%; inconclusive = no clear call, values can overlap the other calls; inactive = in between;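 also: fluorescent Galphao held in activated GDP-AlF4 state binding bead-coupled RGS7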
RGS-Gao: regulators of human RGS4-Galphao interaction. shares compounds with RGS16-Gao HTS. multiplexed bead flow cytometry, RGS–Galpha-o binding. actives 99% (n = 1,600). RGS4–Galpha-o binding response, % at 10 µM. AID 1504;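 also: fluorescently labeled Galpha-o bound to GDP with aluminium fluoride binding biotinylated RGS beads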
Avidin counter: interferes with biotinylated probe binding to avidin beads | shares compounds with RGS16-Gao HTS | streptavidin beads, fluorescein-biotin binding, flow cytometry | inhibition, % at 10 µM | 1,700 tested, under 10 active | AID 1783;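 active = inhibition above 50%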;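 also: median green fluorescence of gated singlet beads compared with DMSO control wells; 0% = DMSO wells and 100% = complete loss of bead fluorescence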
RGS8-Gao confirm: confirmation of regulators of human RGS8-Galphao interaction; shares compounds with RGS16-Gao HTS; bead-based flow cytometry RGS8-Galphao binding, fluorescence; actives lie on both sides; binding response (% of control), % at 10 µM; actives 3% (n = 1,700); AID 1836; in the data active = binding response below about 72% or above about 130%; inactive = in between;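 also: Galphao activated as GDP AlF4 complex before binding bead RGS8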
RGS7-Gao confirm: confirmation of regulators of human RGS7-Galphao interaction; shares compounds with RGS16-Gao HTS; bead-based flow cytometry RGS7-Galphao binding; actives lie on both sides; response (percent of control binding), % at 10 µM; actives 7.8% (n = 1,700); in the data active = response below about 75% or above about 130%; inactive = in between;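 also: fluorescent Galphao activated with GDP and aluminum fluoride binding bead-coupled RGS7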
RGS16-Gao conf: confirmation of regulators of human RGS16-Galphao interaction; shares compounds with RGS16-Gao HTS; bead-based flow cytometry, RGS16-Galphao binding; actives lie on both sides; response (% of control binding), % at 10 µM; actives 4% (n = 1,700); AID 1838; in the data active = response below about 74% or above about 130%; inactive = in between;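 also: Galphao activated as the GDP aluminium fluoride complex binding bead-coupled RGS16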
RGS4-Gao single: confirmation of regulators of human RGS4-Galphao interaction; shares compounds with RGS16-Gao HTS; RGS4-Galphao binding, multiplexed bead flow cytometry; actives lie on both sides; binding response (% of control), % at 10 µM; actives 4% (n = 1,700); AID 1840; in the data active = binding response below about 74% or above about 130%; inactive = in between
RGS19-Gao single: RGS19-Galphao interaction regulation, single point confirmation | actives 5% (n = 1,700) | bead-based flow cytometry RGS19-Galphao binding; actives lie on both sides | AID 1841 | response (percent of control binding), % at 10 µM | shares compounds with RGS16-Gao HTS; in the data active = response below about 50% or above about 160%; inactive = in between;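 also: 100% = no compound control and 0% = blank background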
The depositor's hits bear a star; ? = inconclusive; . = no result given; [ ] = dose if it differs, or a comment. Only some compounds are listed: those with a hit (about 0.74% of all), similar ones and a draw of the others. Unless noted, no rule for the calls is given here.

SMILES	RGS16-Gao HTS	Calb biofilm kill	RGS4-Gao reg	RGS8-Gao	RGS7-Gao	Avidin counter	RGS8-Gao confirm	RGS7-Gao confirm	RGS16-Gao conf	RGS4-Gao single	RGS19-Gao single	others
COc1cc(Cl)c(C)cc1NC(=O)COC(=O)c1cc[n+]([O-])cc1	100.4	8.4	100.4	101.5	108.2	.	.	.	.	.	.
C=CCn1c(CCNC(=O)c2ccccc2F)nnc1SCc1nc2ccccc2c(=O)[nH]1	99.2	.	100.1	98.1	99.7	.	.	.	.	.	.
O=C(CN1CCN(c2ncccn2)CC1)N1CCCC1	106.5	18.0	103.0	104.3	101.3	.	.	.	.	.	.
CCc1cc2ccccc2nc1SCC(=O)Nc1cc(C)on1	115.9	.	105.7	107.7	104.9	.	.	.	.	.	.
CCOC(=O)CCC(NC(=O)CCCCCCCC(=O)NC(CCC(=O)OCC)C(=O)OCC)C(=O)OCC (stereo unspecified)	98.2	15.8	101.0	100.5	101.6	.	.	.	.	.	.
COc1ccc(C2=NN(C(=O)CSc3cn(C)c4ccccc34)C(c3ccc(OC)cc3)C2)cc1 (stereo unspecified)	104.2	.	100.2	102.7	95.4	.	.	.	.	.	.
Cc1cc(C)cc(N(C(=O)Cc2cccs2)C(C(=O)NC2CCCC2)c2ccc(C)o2)c1 (stereo unspecified)	.	.	.	.	.	-0.8	95.5	91.5	92.7	93.1	81.3
O=c1[nH]c(-c2ccccn2)nc2ccccc12	96.4	.	96.8	98.2	100.2	.	.	.	.	.	.
O=C(c1cnccn1)N(Cc1ccco1)C1(C(=O)NC2CCCCC2)CCCCC1	-53.5*	.	79.5	80.2	88.9	2.2	102.0	106.2	101.8	105.0	105.7	RGS-Gao=79.5*
Cc1cccc(/C(N)=N/OC(=O)Cc2ccccc2)c1	100.9	9.4	103.6	102.0	110.1	.	.	.	.	.	.
CCOc1ccc2nc(NC(=O)C(NS(=O)(=O)c3cccc4nsnc34)C(C)C)sc2c1 (stereo unspecified)	117.8	.	153.0*[activator]	131.2	136.5	-0.4	101.3	105.4	103.1	103.4	104.7
O=C(NCc1ccccc1)c1ccc(S(=O)(=O)N2CCCc3ccccc32)cc1	99.2	.	99.2	100.4	97.6	.	.	.	.	.	.
CCCc1cc(N2CCCC(C(=O)NCc3ccc4c(c3)OCO4)C2)n2ncnc2n1 (stereo unspecified)	.	.	.	107.5	.	0.2	98.2	99.7	99.3	98.4	99.7
CC12CCC(C(=O)Nc3ccc(Cl)cc3)([C@H](Br)C1=O)C2(C)C (stereo partly specified)	.	15.9	.	.	.	-0.3	101.2	106.8	103.1	99.8	105.0
Cc1cc(NC(=O)c2cc(-c3cccs3)nc3ccccc23)no1	107.0	.	95.2	97.3	255.8*[activator]	4.9	99.7	94.0	102.1	99.7	75.5	RGS-Gao=95.2*
CCCOC(=O)c1ccc(NC(=O)c2ccccc2OC)cc1	102.7	27.0	104.0	99.4	103.0	.	.	.	.	.	.
COc1ccc(-c2nnc(SCC(=O)Nc3cc(F)ccc3C)o2)cc1	110.3	.	120.1	99.8	184.6*[activator]	.	.	.	.	.	.	RGS-Gao=120.1*
Cc1ccc(N(C(=O)Nc2ccccc2)C2=NCCC2)cc1	54.0	3.7	44.2*	72.2	?	-1.0	97.9	46.8*	80.3	57.4*	83.6
CSc1nncc(/C(C)=N/O)n1	92.8	-7.0	95.6	94.7	97.8	.	.	.	.	.	.
